Measured values taken from ChEMBL document CHEMBL1126727, “Synthesis and anticonvulsant activity of enaminones. 2. Further structure-activity correlations” (J Med Chem, 1993).

Legend:
Rattus norvegicus [1] = species on record: Rattus norvegicus; test: Number of animals protected from electroshock seizure / number of animals tested (8) after 0.25 hour at 1.2 mg / kg in maximal electroshock seizures (MES); type: functional
Method in brief: (§1)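 For the intraperitoneal rat screen, compound was given as a solution or a suspension in 0.5% methylcellulose. Protection against maximal electroshock seizures was tested at 0.25 h or 0.50 h after dosing, in 8 animals per dose. Results are expressed as animals protected over animals tested, and ED50 in mg/kg ip, with a range, was derived from these counts.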

Rattus norvegicus [2] = species on record: Rattus norvegicus; test: Number of animals protected from electroshock seizure / number of animals tested (8) after 0.25 hour at 7.0 mg / kg in maximal electroshock seizures (MES); type: functional; method in brief: as §1
[3] = Toxic dose was determined after intraperitoneal administration; type: toxicity, organism-based; conditions: rat, in vivo, ip
Method in brief: (§2)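 Rats were dosed intraperitoneally, with compound given as a solution or a suspension in 0.5% methylcellulose. Neurotoxicity was scored 2.0 h after dosing in 8 animals per dose level (110–440 mg/kg). TD50 in mg/kg ip was derived from the dose–response, with a range given in parentheses.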

Rattus norvegicus [4] = species on record: Rattus norvegicus; test: Number of animals exhibiting neurotoxicity / number of animals tested (8) after 2.0 hr at 180 mg / kg; type: functional; method in brief: as §2
Rattus norvegicus [5] = species on record: Rattus norvegicus; test: Number of animals protected from electroshock seizure / number of animals tested (8) after 0.25 hour at 4.5 mg / kg in maximal electroshock seizures (MES); type: functional; method in brief: as §1
Rattus norvegicus [6] = species on record: Rattus norvegicus; test: (§3) Protective index (TD50 / MES ED50); type: functional
Rattus norvegicus [7] = species on record: Rattus norvegicus; test: Number of animals exhibiting neurotoxicity / number of animals tested (8) after 2.0 hr at 440 mg / kg; type: functional; method in brief: as §2
Rattus norvegicus [8] = species on record: Rattus norvegicus; test: Number of animals exhibiting neurotoxicity / number of animals tested (8) after 2.0 hr at 220 mg / kg; type: functional; method in brief: as §2
Rattus norvegicus [9] = species on record: Rattus norvegicus; test: Number of animals protected from electroshock seizure / number of animals tested (8) after 0.25 hour at 3.6 mg / kg in maximal electroshock seizures (MES); type: functional; method in brief: as §1
Rattus norvegicus [10] = species on record: Rattus norvegicus; test: Number of animals exhibiting neurotoxicity / number of animals tested (8) after 2.0 hr at 110 mg / kg; type: functional; method in brief: as §2
Rattus norvegicus [11] = test: Intraperitoneal (ip) toxicity tested in rats is the number of animals displaying neurotoxicity / number of animals tested (8) after 0.25 hr at 100 mg / kg; type: organism-based; design: dose 100 mg / kg; conditions: in vivo
Method in brief: (§4)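 Special ip screen run by the ADD Program in male Sprague-Dawley rats. Test drug was given ip at 100 mg/kg as a solution or suspension in 0.5% methylcellulose. Neurotoxicity was scored at 0.25, 0.5, 1, 2, 4, 6, 8 and 24 h after dosing. Each result is reported as number of rats showing neurotoxicity over number tested.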

[12] = Protective index expressed as TD50 / ED50; No toxicity; type: functional
Rattus norvegicus [13] = test: Intraperitoneal (ip) toxicity tested in rats is the number of animals displaying neurotoxicity / number of animals tested (8) after 24 hr at 100 mg / kg; type: organism-based; design: dose 100 mg / kg; conditions: in vivo; method in brief: as §4
Rattus norvegicus [14] = test: Intraperitoneal (ip) toxicity tested in rats is the number of animals displaying neurotoxicity / number of animals tested (8) after 4 h at 100 mg / kg; type: organism-based; design: dose 100 mg / kg; conditions: in vivo; method in brief: as §4
Rattus norvegicus [15] = test: Toxicity observed in rats at >500 mg/kg po; conditions: in vivo
Rattus norvegicus [16] = test: Intraperitoneal (ip) toxicity tested in rats is the number of animals displaying neurotoxicity / number of animals tested (8) after 1 hr at 100 mg / kg; type: organism-based; design: dose 100 mg / kg; conditions: in vivo; method in brief: as §4
Rattus norvegicus [17] = test: Intraperitoneal (ip) toxicity tested in rats is the number of animals displaying neurotoxicity / number of animals tested (8) after 2 h at 100 mg / kg; type: organism-based; design: dose 100 mg / kg; conditions: in vivo; method in brief: as §4
Rattus norvegicus [18] = test: Intraperitoneal (ip) toxicity tested in rats is the number of animals displaying neurotoxicity / number of animals tested (8) after 0.50 h at 100 mg / kg; type: organism-based; design: dose 100 mg / kg; conditions: in vivo, 0.5 h; method in brief: as §4
Mus musculus [19] = test: Effective dose administered intraperitoneally in mice at 15 minutes in maximal-electroshock (MES) test; conditions: ip, 0.25 h
Rattus norvegicus [20] = test: Intraperitoneal (ip) toxicity tested in rats is the number of animals displaying neurotoxicity / number of animals tested (8) after 6 hr at 100 mg / kg; type: organism-based; design: dose 100 mg / kg; conditions: in vivo; method in brief: as §4
[21] = Protective index expressed as TD50 / ED50; type: functional
Mus musculus [22] = test: Toxicity observed in mice at >750 mg/kg ip; No Toxicity; conditions: in vivo
Rattus norvegicus [23] = test: Anticonvulsant activity reported as duration in amygdala kindled rats at 500 mg/kg (after discharge); type: functional
Rattus norvegicus [24] = test: Anticonvulsant activity reported as cortex latency in amygdala kindled rats at 500 mg/kg (after discharge); type: functional
Rattus norvegicus [25] = test: Anticonvulsant activity tested at seizure stage in amygdala kindled rats at 500 mg/kg; type: functional
Rattus norvegicus [26] = test: Anticonvulsant activity reported as duration in amygdala kindled rats at 500 mg/kg (Behavioral seizure); type: functional
Rattus norvegicus [27] = test: Anticonvulsant activity reported as duration in amygdala kindled rats at 500 mg/kg (Forelimb clonus); type: functional
Rattus norvegicus [28] = test: Anticonvulsant activity reported as amygdala duration in amygdala kindled rats at 500 mg/kg (after discharge); type: functional
Rattus norvegicus [29] = test: Anticonvulsant activity reported as latency in amygdala kindled rats at 500 mg/kg (Behavioral seizure); type: functional
Rattus norvegicus [30] = test: Anticonvulsant activity reported as latency in amygdala kindled rats at 500 mg/kg (Forelimb clonus); type: functional
Rattus norvegicus [31] = test: Anticonvulsant activity reported as latency in amygdala kindled rats at 350 mg/kg (Forelimb clonus); type: functional
Rattus norvegicus [32] = test: Anticonvulsant activity reported as amygdala duration in amygdala kindled rats at 350 mg/kg (after discharge); type: functional
Rattus norvegicus [33] = test: Anticonvulsant activity tested at seizure stage in amygdala kindled rats at 350 mg/kg; type: functional
Rattus norvegicus [34] = test: Anticonvulsant activity reported as latency in amygdala kindled rats at 350 mg/kg (Behavioral seizure); type: functional
Rattus norvegicus [35] = test: Anticonvulsant activity reported as duration in amygdala kindled rats at 350 mg/kg (Forelimb clonus); type: functional
Rattus norvegicus [36] = test: Anticonvulsant activity reported as duration in amygdala kindled rats at 350 mg/kg (after discharge); type: functional
Rattus norvegicus [37] = test: Intraperitoneal (ip) toxicity tested in rats is the number of animals displaying neurotoxicity / number of animals tested (8) after 8 hr at 100 mg / kg; type: organism-based; design: dose 100 mg / kg; conditions: in vivo; method in brief: as §4
Rattus norvegicus [38] = test: Anticonvulsant activity reported as cortex latency in amygdala kindled rats at 350 mg/kg (after discharge); type: functional
Rattus norvegicus [39] = test: Intraperitoneal (ip) toxicity tested in rats is the number of animals displaying neurotoxicity / number of animals tested (8) after 24 hr at 100 mg / kg (Two testing animals died); type: organism-based; design: dose 100 mg / kg; conditions: in vivo; method in brief: as §4
Rattus norvegicus [40] = test: Anticonvulsant activity reported as duration in amygdala kindled rats at 350 mg/kg (Behavioral seizure); type: functional
Rattus norvegicus [41] = species on record: Rattus norvegicus; test: Number of animals protected from electroshock seizure / number of animals tested (8) after 0.50 hour at 3.0 mg / kg in maximal electroshock seizures (MES); type: functional; method in brief: as §1
[42] = as §3; type: functional
Rattus norvegicus [43] = species on record: Rattus norvegicus; test: Number of animals exhibiting neurotoxicity / number of animals tested (2) after 0.25-24 h at 64 mg / kg
Rattus norvegicus [44] = species on record: Rattus norvegicus; test: Number of animals exhibiting neurotoxicity / number of animals tested (2) after 0.25-24 hr at 16 mg / kg
Rattus norvegicus [45] = species on record: Rattus norvegicus; test: Number of animals protected from electroshock seizure / number of animals tested (8) after 0.50 hour at 3.5 mg / kg in maximal electroshock seizures (MES); type: functional; method in brief: as §1
Rattus norvegicus [46] = species on record: Rattus norvegicus; test: Number of animals exhibiting neurotoxicity / number of animals tested (2) after 0.25-24 hr at 8 mg / kg
Rattus norvegicus [47] = species on record: Rattus norvegicus; test: Number of animals protected from electroshock seizure / number of animals tested (8) after 0.50 hour at 2.0 mg / kg in maximal electroshock seizures (MES); type: functional; method in brief: as §1
Rattus norvegicus [48] = species on record: Rattus norvegicus; test: Number of animals protected from electroshock seizure / number of animals tested (8) after 0.50 hour at 4.0 mg / kg in maximal electroshock seizures (MES); type: functional; method in brief: as §1
Rattus norvegicus [49] = species on record: Rattus norvegicus; test: Number of animals exhibiting neurotoxicity / number of animals tested (2) after 0.25-24 hr at 32 mg / kg
Rattus norvegicus [50] = species on record: Rattus norvegicus; test: Number of animals protected from electroshock seizure / number of animals tested (8) after 0.50 hour at 1.0 mg / kg in maximal electroshock seizures (MES); type: functional; method in brief: as §1

SMILES: COC(=O)C1C(=O)C=C(Nc2ccc(Br)cc2)CC1C (stereo not given)
- No. of animals (Rattus norvegicus [1]): 0
- No. of animals (Rattus norvegicus [2]): 7
- TD50 [3]: 270 mg/kg
- No. of animals (Rattus norvegicus [4]): 2
- No. of animals (Rattus norvegicus [5]): 3
- PI (Rattus norvegicus [6]): 67.4
- No. of animals (Rattus norvegicus [7]): 6
- No. of animals (Rattus norvegicus [8]): 4
- No. of animals (Rattus norvegicus [9]): 5
- No. of animals (Rattus norvegicus [10]): 0

SMILES: CC1(C)CC(O)=C/C(=N\c2ccccc2)C1
- Toxicity (Rattus norvegicus [11]): 5
- PI [12]: > 13.7
- Toxicity (Rattus norvegicus [13]): 0
- Toxicity (Rattus norvegicus [14]): 3
- Toxicity (Rattus norvegicus [15]): Toxicity observed in mice at >500 mg/kg po
- Toxicity (Rattus norvegicus [16]): 6
- Toxicity (Rattus norvegicus [17]): 6
- Toxicity (Rattus norvegicus [18]): 7
- ED50 (Mus musculus [19]): 36.4 mg/kg
- Toxicity (Rattus norvegicus [20]): 3

SMILES: CCc1ccc(NC2=CC(=O)C(C(=O)OC)C(C)C2)cc1 (stereo not given)
- Toxicity (Rattus norvegicus [11]): 1
- PI [21]: > 6.6
- Toxicity (Rattus norvegicus [13]): 0
- Toxicity (Rattus norvegicus [14]): 0
- Toxicity (Rattus norvegicus [16]): 0
- Toxicity (Rattus norvegicus [17]): 0
- Toxicity (Mus musculus [22]): No Toxicity
- Toxicity (Rattus norvegicus [18]): 5
- ED50 (Mus musculus [19]): 114 mg/kg
- Toxicity (Rattus norvegicus [20]): 0

SMILES: COC(=O)C1C(=O)C=C(NCc2ccccc2)CC1C (stereo not given)
- Duration (Rattus norvegicus [23]): 78.9 s
- Latency (Rattus norvegicus [24]): 2.8 s
- Seizure stage (Rattus norvegicus [25]): 5
- Duration (Rattus norvegicus [26]): 79.5 s
- Duration (Rattus norvegicus [27]): 44.2 s
- Duration (Rattus norvegicus [28]): 73.9 s
- Latency (Rattus norvegicus [29]): 2.1 s
- Latency (Rattus norvegicus [30]): 9.3 s

SMILES: COC(=O)C1C(=O)C=C(Nc2ccc(Cl)cc2)CC1C (stereo not given)
- Latency (Rattus norvegicus [31]): 9.2 s
- Toxicity (Rattus norvegicus [11]): 0
- Duration (Rattus norvegicus [32]): 79.8 s
- Seizure stage (Rattus norvegicus [33]): 5
- Latency (Rattus norvegicus [34]): 2.1 s
- Duration (Rattus norvegicus [35]): 45.3 s
- Toxicity (Rattus norvegicus [14]): 2
- Toxicity (Rattus norvegicus [16]): 6
- Toxicity (Rattus norvegicus [17]): 7
- Duration (Rattus norvegicus [36]): 79.6 s
- Toxicity (Rattus norvegicus [37]): 0
- Latency (Rattus norvegicus [38]): 2.7 s
- Toxicity (Rattus norvegicus [18]): 3
- Toxicity (Rattus norvegicus [20]): 1
- Toxicity (Rattus norvegicus [39]): 2
- Duration (Rattus norvegicus [40]): 82.3 s

SMILES: COC(=O)C1C(=O)C=C(Nc2ccc(C(F)(F)F)cc2)CC1C (stereo not given)
- No. of animals (Rattus norvegicus [41]): 3
- PI [42]: > 21.7
- No. of animals (Rattus norvegicus [43]): 0
- No. of animals (Rattus norvegicus [44]): 0
- TD50 [3]: > 64 mg/kg
- No. of animals (Rattus norvegicus [45]): 4
- No. of animals (Rattus norvegicus [46]): 0
- No. of animals (Rattus norvegicus [47]): 3
- No. of animals (Rattus norvegicus [48]): 7
- No. of animals (Rattus norvegicus [49]): 0
- No. of animals (Rattus norvegicus [50]): 0
